Screening results from PubChem BioAssay.
Sampled rows, rich in hits. Any-hit rate of the full collection: about 2.5%.
S100A4 MyoIIA = inhibitors of S100A4-myosin IIA peptide binding, primary screen, biochemical, fluorescence polarization, TAMRA-MyoIIA peptide; Protein S100-A4 (Homo sapiens), P26447; inhibition, % at 10.7 µM; 0.14% of 360,000 active; AID 652163, 2013;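 active = mean inhibition of at least 70% across replicates, with every replicate also reaching that level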
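Material: human S100A4 monomer with TAMRA-labelled myosin IIA peptide; buffer or medium: HEPES pH 7.2 with CaCl2, KCl, NaCl, DTT, Triton; compound dosing: one concentration per compound; schedule: 5 min incubation before reading; benchmarks: neutral control DMSO, positive control TFP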
E-sel inducer = E-selectin induction in HUVECs, primary screen, imaging, HUVEC, immunofluorescence imaging, single point; P16581; normalized: neutral wells 0, TNF-alpha wells 100; activation, % at 7.58 µM; 0.37% of 260,000 active;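 active = mean E-selectin-positive cell signal at least 10% of the positive control, reached in at least 60% of replicates, without over 20% cell loss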
Target sequence (P16581 whole entry, looked up): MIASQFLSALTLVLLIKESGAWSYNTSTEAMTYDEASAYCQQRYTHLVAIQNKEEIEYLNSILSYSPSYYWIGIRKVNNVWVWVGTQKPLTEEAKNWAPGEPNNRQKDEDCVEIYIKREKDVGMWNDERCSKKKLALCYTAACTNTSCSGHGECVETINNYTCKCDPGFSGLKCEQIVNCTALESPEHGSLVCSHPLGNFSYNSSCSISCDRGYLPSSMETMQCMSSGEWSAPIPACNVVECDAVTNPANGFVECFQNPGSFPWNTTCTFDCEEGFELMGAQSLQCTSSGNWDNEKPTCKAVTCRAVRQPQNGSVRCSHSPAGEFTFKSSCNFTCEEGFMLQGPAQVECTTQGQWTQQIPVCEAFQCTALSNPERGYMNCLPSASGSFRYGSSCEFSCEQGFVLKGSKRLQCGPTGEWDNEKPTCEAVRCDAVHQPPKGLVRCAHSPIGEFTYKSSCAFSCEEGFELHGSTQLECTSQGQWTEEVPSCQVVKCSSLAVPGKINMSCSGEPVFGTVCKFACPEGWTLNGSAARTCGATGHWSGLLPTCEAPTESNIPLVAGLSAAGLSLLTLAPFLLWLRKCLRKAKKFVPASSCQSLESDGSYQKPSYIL
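Read-out: % PE-positive cells | Test system: HUVEC | Doses: One compound dose added by pin transfer | Buffer or medium: EGM-2 over gelatin coat | Signal: Immunofluorescence imaging | Benchmarks: TNF-alpha, DMSO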
SIRT5 inh = SIRT5 desuccinylase inhibitors, primary screen, biochemical, fluorescence imaging, single point, set 5 | NAD-dependent protein deacylase sirtuin-5, mitochondrial (Homo sapiens), Q9NXA8 | Purified SirT5, succinyl-peptide AMC, trypsin-coupled fluorescence | inhibition, % at 15 µM | 1.1% of 330,000 active; in the data active = inhibition above about 15%
miR-122 sensor = miR-122 Renilla sensor signal increase in Huh7, primary screen, miR-122 inhibitor project, cell-based, single point, plate reader; Huh7 miR-122 Renilla luciferase sensor, 48 h; neutral wells = 0, positive control = 100; activation (reporter increase), % at 12.5 µM; 0.3% of 340,000 active; AID 602342, 2012;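 active = mean replicate activation score at least 90 and every replicate individually at or above 90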;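 note: higher luciferase means less miR-122 activity so hits act as miR-122 inhibitors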
FGF22 binding-1 = binders of human FGF22 protein, primary screen, FGF22 synaptogenesis inhibitor project, biophysical, thermal shift, single point; Fibroblast growth factor 22 (Homo sapiens), Q9HCT0; 1.5% of 340,000 active; recombinant FGF22 thermal shift, SYPRO orange fluorescence; percent of sucrose octasulfate shift, DMSO zero; activity (Tm shift, normalised), % at 9.99 µM;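 active = mean Tm shift, scaled 0 neutral to 100 positive control, at about 1.3% or above, every replicate too, limit read from the data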
FGF22 binding-2 = binders of human FGF22 protein, dose response, FGF22 synaptogenesis inhibitor project, biophysical, thermal shift, cherry-pick retest; thermal shift activity, °C (ΔTm) at 38 µM; AID 720646, 2013; recombinant FGF22 thermal shift, SYPRO orange fluorescence; 2% of 1,000 active; shares compounds with FGF22 binding-1;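 active = fitted rise in melting shift crosses a set limit at or below the top valid dose tested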
TSA no protein = compound-only thermal shift signal without protein, dose response, artefact control for FGF22 binder project, biochemical, cherry-picked samples, RT-PCR instrument | shares compounds with FGF22 binding-1 | compound-only SYPRO orange thermal shift counter-screen, no protein | AC50, µM (doses to about 38 µM) | 2% of 1,000 active;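 active = rising signal whose fitted curve reaches the 0.54 level within the top valid dose, showing a melting point, actives reach about 13 µM in these data; inactive = the rest, including activity in the opposite direction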; note: value is where the raw curve crosses a fixed level and not half-maximal
* = called active by the depositor; i = inactive; . = no result given; [ ] = remark or other dose.

SMILES	S100A4 MyoIIA	E-sel inducer	SIRT5 inh	miR-122 sensor	FGF22 binding-1	FGF22 binding-2	TSA no protein
OC[C@H]1[C@@H](c2ccc(-c3ccncc3)cc2)[C@@H]2CN(Cc3ccccn3)CCCCN12	.	0	.	-1[16.7 µM]	.	.	.
COc1ccc(S(=O)(=O)N[C@H]2CC[C@@H](CC(=O)N3CCN(c4ccccc4)CC3)O[C@@H]2CO)cc1	10	0	0	.	0	.	.
CCCNC(=O)N1CC(=O)N2[C@H](C1)[C@@H](c1ccc(-c3cccc(C)c3)cc1)[C@@H]2CO	5	1	-2	.	6.9*	0.22	i
COc1cccc(S(=O)(=O)N2CC3(CN(C(=O)Nc4cccc(F)c4)[C@@H](CO)c4[nH]c5cc(OC)ccc5c43)C2)c1	3	0	-3	.	0	.	.
CO[C@@H]1CN(C)C(=O)c2ccc(NC(C)=O)cc2OC[C@@H](C)N(C(=O)CN(C)C)C[C@H]1C	.	0	.	-7[16.7 µM]	.	.	.
COc1ccc(NC(=O)N2CC(=O)N3[C@@H](CO)[C@H](c4ccc(-c5ccccc5)cc4)[C@@H]3C2)cc1	-10	0	3	.	.	.	.
COc1cc(C2C(C#N)=C(N)Oc3n[nH]c(-c4cccnc4)c32)cc(Br)c1O (centres undefined)	-6	0	2	-10	1.8*	0.28	i
O=C(CN1CCOCC1)Nc1ccc(Cl)cc1	5	.	-1	-5	0	.	.
CC(=O)N(C)C[C@H]1Oc2ncc(C#C[C@H](C)O)cc2C(=O)N([C@@H](C)CO)C[C@@H]1C	11	0	-7	-2[16.7 µM]	3.6*	-0.13	i
O=C(C(=O)N1CCC(CNS(=O)(=O)Cc2ccccc2)CC1)c1cccs1	-1	0	.	.	27*	0.071	i
C[C@@H]1CN([C@H](C)CO)C(=O)c2cc(NC(=O)C3CCCCC3)ccc2O[C@H]1CN(C)S(=O)(=O)c1ccc(Cl)cc1	5	0	2	5[16.7 µM]	0	.	.
CN(c1ccccc1)S(=O)(=O)c1cccc(NC(=O)c2ccc3ncsc3c2)c1	-3	.	-4	9	1.4*	-0.047	i
CO[C@H]1CN(C)C(=O)c2cc(NC(=O)NC(C)C)ccc2OC[C@@H](C)N(C(=O)C2CCC2)C[C@H]1C	-1	0	-1	.	0	.	.
C/C=C/c1ccc2c(c1)O[C@@H](CN(C)C(=O)C1CCC1)[C@H](C)CN([C@@H](C)CO)S2(=O)=O	.	1	.	1[16.7 µM]	.	.	.
CC(C)C1C(C#N)=C(N)Oc2n[nH]c(C(C)(C)C)c21 (centres undefined)	.	.	.	1	.	.	.
COc1cccc(NC(=O)N2C[C@H](O)COC[C@@H]3O[C@@H](CC(=O)NC4CCC4)CC[C@H]32)c1	-2	0	5	0[16.7 µM]	1.4*	-0.12	i
Cc1ccc(S(=O)(=O)N[C@@H]2C=C[C@H](CC(=O)NCCCN(C)C)O[C@@H]2CO)cc1	16	-1	0	.	0	.	.
COCC(=O)N1CC(=O)N2[C@H](CO)[C@H](c3ccc(Br)cc3)[C@H]2C1	2	0	-3	.	1.6*	0.074	i
O=C1CNC[C@@H]2[C@@H](c3ccc(C#CC4CCCC4)cc3)[C@H](CO)N12	-12	0	-1	.	.	.	.
CCN(CC)S(=O)(=O)c1ccc(N2CCOCC2)c(NS(=O)(=O)c2cccs2)c1	-1	.	0	.	0	.	.
